# Data: ChEMBL document CHEMBL1142198, “Diversity of ampicillin resistance genes and antimicrobial susceptibility patterns in Haemophilus influenzae strains isolated in Korea” (2007)
# Columns and labels:
# Assay type in all cases: functional
# Haemophilus influenzae [1] = experiment: Antimicrobial activity against Haemophilus influenzae BLNAS strains
# Summary of the method: (§1)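 Etest MIC determination on Haemophilus test medium agar inoculated evenly with a broth suspension equivalent to a 0.5 McFarland standard. Once dry, strips for 10 antibiotics applied; incubated 35°C, 5% CO2, 20 h. MIC read at complete growth inhibition. ATCC 49766 and ATCC 49247 included as controls in each batch. Korean clinical isolates 2000–2005 classified by nitrocefin disk and PCR.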
# Haemophilus influenzae [2] = experiment: Antimicrobial activity against Haemophilus influenzae strains that are normal flora; summary of the method: as §1
# Haemophilus influenzae [3] = experiment: Antimicrobial activity against Haemophilus influenzae BLPAR strains; summary of the method: as §1
# Haemophilus influenzae [4] = experiment: Antimicrobial activity against Haemophilus influenzae strains causing clinical infections
# Summary of the method: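 Etest MICs for 196 clinical-infection isolates collected 2000–2005 at two Seoul tertiary-care hospitals. A 0.5 McFarland broth suspension was spread on Haemophilus test medium agar, strips applied once dry, then incubated 35°C, 5% CO2, 20 h. ATCC 49766 and ATCC 49247 served as controls in each batch.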
# Haemophilus influenzae [5] = experiment: Antimicrobial activity against Haemophilus influenzae BLPACR strains; summary of the method: as §1
# Haemophilus influenzae [6] = experiment: Antimicrobial activity against Haemophilus influenzae BLNAR strains; summary of the method: as §1
SMILES,MIC50 (Haemophilus influenzae [1]) [µg/mL],MIC90 (Haemophilus influenzae [1]) [µg/mL],MIC50 (Haemophilus influenzae [2]) [µg/mL],MIC90 (Haemophilus influenzae [2]) [µg/mL],MIC50 (Haemophilus influenzae [3]) [µg/mL],MIC90 (Haemophilus influenzae [3]) [µg/mL],MIC50 (Haemophilus influenzae [4]) [µg/mL],MIC90 (Haemophilus influenzae [4]) [µg/mL],MIC50 (Haemophilus influenzae [5]) [µg/mL],MIC90 (Haemophilus influenzae [5]) [µg/mL],MIC50 (Haemophilus influenzae [6]) [µg/mL],MIC90 (Haemophilus influenzae [6]) [µg/mL]
CC1(C)S[C@@H]2[C@H](NC(=O)[C@H](N)c3ccccc3)C(=O)N2[C@H]1C(=O)O [AMPICILLIN],0.25,0.38,0.38,256,256,256,24,256,256,256,0.75,256
N[C@@H](C(=O)N[C@@H]1C(=O)N2C(C(=O)O)=C(Cl)CS[C@H]12)c1ccccc1 [CEFACLOR ANHYDROUS],2,6,2,256,12,256,8,256,16,256,6,256
C=CC1=C(C(=O)O)N2C(=O)[C@@H](NC(=O)/C(=N\OCC(=O)O)c3csc(N)n3)[C@H]2SC1 [CEFIXIME],0.023,0.064,0.047,32,0.047,32,0.047,0.75,0.064,256,0.064,32
CO/N=C(\C(=O)N[C@@H]1C(=O)N2C(C(=O)O)=C(COC(N)=O)CS[C@H]12)c1ccco1 [CEFUROXIME],0.5,1,0.5,256,1,256,1,8,1,256,1,8
O=C(N[C@H](CO)[C@H](O)c1ccc([N+](=O)[O-])cc1)C(Cl)Cl [CHLORAMPHENICOL],0.5,0.75,0.75,4,0.75,12,0.5,8,0.5,8,0.5,6
CC[C@H]1OC(=O)[C@H](C)[C@@H](O[C@H]2C[C@@](C)(OC)[C@@H](O)[C@H](C)O2)[C@H](C)[C@@H](O[C@@H]2O[C@H](C)C[C@H](N(C)C)[C@H]2O)[C@](C)(OC)C[C@@H](C)C(=O)[C@H](C)[C@@H](O)[C@]1(C)O [CLARITHROMYCIN],16,24,16,32,16,32,16,32,16,256,12,24
C[C@H]1COc2c(N3CCN(C)CC3)c(F)cc3c(=O)c(C(=O)O)cn1c23.C[C@H]1COc2c(N3CCN(C)CC3)c(F)cc3c(=O)c(C(=O)O)cn1c23.O [LEVOFLOXACIN],0.016,0.032,0.023,1,0.016,0.032,0.016,0.32,0.016,0.047,0.023,1
C[C@@H](O)[C@H]1C(=O)N2C(C(=O)O)=C(S[C@@H]3CN[C@H](C(=O)N(C)C)C3)[C@H](C)[C@H]12 [MEROPENEM],0.064,0.125,0.094,32,0.094,32,0.094,32,0.19,0.38,0.125,32
